Screening results as filed in PubChem BioAssay.
TRPC6 activator: mouse TRPC6 channel activation | AID 2550 | Q61143 | hit rate 0.13% among 310,000 | HEK293-TRPC6 membrane potential dye fluorescence; hits give high values | B-score at 10 µM;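 active = B-score of the integrated fluorescence ratio above library mean plus 3 SD, and starting fluorescence ratio within library mean plus 5 SD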;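 note: higher score means more depolarization so channel activation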
TRPC6 inh: blocks the mouse TRPC6 cation channel; Q61143; HEK293-TRPC6, membrane potential dye, ACh-evoked depolarization; hits give low values; B-score at 10 µM; hit rate 1.1% among 310,000; AID 2553;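 active = B-score under library mean minus 3 SD, initial fluorescence not abnormally high, positive integrated signal ratio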;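 note: B-score derived from integrated fluorescence ratio over the kinetic read; more negative B-score means stronger inhibition of depolarization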
TRPC4 potent: TRPC4 (mouse) allosteric potentiation. B-score at 10 µM. AID 2227. Q9QUQ5. hit rate 0.42% among 310,000. HEK293 TRPC4beta/mu-opioid, DAMGO EC20, Fluo-4 Ca2+ flux; hits give high values;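 active = B-score of calcium response area above 5 SD of library B-scores, with initial fluorescence ratio within 5 SD of library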;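 note: B-score of integrated fluorescence ratio over time as area under calcium response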
TRPC4 agonist: activators of mouse TRPC4 channel | Q9QUQ5 | HEK293 TRPC4beta/mu-opioid, Fluo4 calcium fluorescence; hits give high values | B-score at 10 µM | hit rate 0.49% among 310,000 | AID 2237;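 active = B-score above 5 SD of library B-scores, and initial fluorescence ratio not above library mean plus 5 SD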;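 note: positive B-score marks a calcium rise read as TRPC4 activation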
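Test system: HEK293 cells stably co-expressing mouse TRPC4beta and mu-opioid receptor | Schedule: Fluo4 dye loading 45 min at room temperature, 110 s recording | Measured by: Kinetic Fluo4 calcium fluorescence, 5 s baseline at 1 Hz | Evaluation: B score of integrated ratio | Controls: Buffer (low) and maximal DAMGO (high)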
TRPC4 inh: inhibitors of mouse TRPC4 channel; B-score at 10 µM; HEK293 TRPC4beta/mu-opioid, DAMGO-evoked Fluo4 calcium flux; hits give low values; Q9QUQ5; hit rate 0.39% among 300,000;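 active = B-score over 3 SD under the library average, no early fluorescence shift, positive overall ratio signal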
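Assay system: TRPC4beta/mu-opioid receptor HEK293 cell line; compound dosing: single concentration per test compound; detection: Fluo4 Ca2+ flux fluorescence; evaluation: per-well B score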
HEK293 MPD ctr: parental HEK293 nonspecific activity of TRPC6 modulators; membrane potential dye fluorescence; membrane potential signal change, % at 10 µM; shares compounds with TRPC6 inh; hit rate 51% among 2,400;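 active = membrane potential signal moves up or down beyond 5 SD from buffer-only wells, on both duplicate plates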
HEK293 MPD ctr 2: second counter-screen for TRPC6 modulators: effect in parental HEK293 cells. inhibition, % at 10 µM. membrane potential dye fluorescence; after compound, maximal acetylcholine stimulation. hit rate 14% among 2,400. shares compounds with TRPC6 inh;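 active = membrane potential signal drops by more than 5 SD from the mean control signal, in both duplicate plates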;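 note: plate controls were acetylcholine ECmax control wells for no effect and buffer only wells for full effect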
TRPC4 ctr mod: mouse TRPC4 off-target activity of TRPC6 modulators; shares compounds with TRPC6 inh; HEK293 TRPC4/mu-opioid, membrane potential fluorescence; percent change from control (negative = decrease, positive = increase), % at 10 µM; hit rate 69% among 2,400; AID 488927;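 active = membrane potential signal moved up or down beyond 5 SD of buffer control wells, in both duplicate plates, actives on both sides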;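 note: plate controls were assay buffer wells for no effect and DAMGO maximal-effect wells for full effect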
TRPC4/MOR inh 2: second selectivity test of TRPC6 modulators against mouse TRPC4; shares compounds with TRPC6 inh; inhibition, % at 10 µM; hit rate 55% among 2,400; HEK293 TRPC4/mu-opioid, membrane potential dye fluorescence; stimulated with maximal-effect DAMGO;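 active = drop in membrane potential signal beyond 5 SD of the control wells in both duplicate plates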;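 note: TRPC4 counter screen for TRPC6 hits run under conditions tuned for TRPC6 not TRPC4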
TRPC6 block conf: confirmation of mouse TRPC6 inhibitors | shares compounds with TRPC6 inh | HEK293-TRPC6, membrane potential dye, ACh-evoked depolarization | inhibition, % at 10 µM | hit rate 43% among 3,300;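 active = fluorescence ratio falls more than 5 SD below the full-stimulation control mean, in both duplicate runs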;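 note: integrated fluorescence ratio of peak minus minimum over baseline after agonist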
TRPC6 act conf: confirmation of mouse TRPC6 activators. shares compounds with TRPC6 inh. HEK293-TRPC6 membrane potential dye fluorescence, FDSS. activation, % at 10 µM. hit rate 11% among 2,800;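 active = ratio signal rise beyond 5 SD above unstimulated control wells' mean, seen in both duplicate runs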;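 note: plate controls were buffer EC0 wells for no effect and acetylcholine ECmax response for full effect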
Active calls of the source: *. An excerpt weighted towards active compounds, which were near 2.3% of everything screened.

What do the screens show for `Fc1ccc(NC(=S)Nc2ccccc2OC(F)F)cc1Cl`?
TRPC6 activator: inactive; TRPC6 inh: -6.5*; TRPC4 potent: inactive; TRPC4 agonist: inactive; TRPC4 inh: inactive; HEK293 MPD ctr: inactive; HEK293 MPD ctr 2: inactive; TRPC4 ctr mod: inactive; TRPC4/MOR inh 2: 35%*; TRPC6 block conf: inactive; TRPC6 act conf: inactive

How did CC(C)(C)c1ccc(OCc2ccc(C(=O)N3CCOCC3)o2)cc1 do in these assays?
TRPC6 activator: inactive; TRPC6 inh: inactive; TRPC4 potent: inactive; TRPC4 agonist: inactive; TRPC4 inh: inactive

What do the screens show for `Cc1cc(OCC(O)CNC(C)c2ccccc2)ccc1C(C)C` (stereo not given)?
TRPC6 activator: inactive; TRPC6 inh: inactive; TRPC4 potent: inactive; TRPC4 agonist: inactive; TRPC4 inh: inactive

What do the screens show for `O=C(NCC1CCN(c2ccc(S(=O)(=O)N3CCOCC3)cc2)CC1)c1ccc(Cl)cc1`?
TRPC6 activator: inactive; TRPC6 inh: -5.5*; TRPC4 potent: inactive; TRPC4 agonist: inactive; TRPC4 inh: inactive; HEK293 MPD ctr: inactive; HEK293 MPD ctr 2: inactive; TRPC4 ctr mod: inactive; TRPC4/MOR inh 2: inactive; TRPC6 block conf: 52%*; TRPC6 act conf: inactive

Results for Cc1[nH]c(C)c(S(=O)(=O)NCc2ccc(N(C)C)cc2)c1C(=O)N1CCCC1 ?
TRPC6 activator: inactive; TRPC6 inh: inactive; TRPC4 potent: inactive; TRPC4 agonist: inactive; TRPC4 inh: inactive

Results for Oc1ccc(Nc2nc(NCC3CCCO3)c3ccccc3n2)cc1 (stereo not given) ?
TRPC6 activator: inactive; TRPC6 inh: -6.5*; TRPC4 potent: inactive; TRPC4 agonist: inactive; TRPC4 inh: inactive; HEK293 MPD ctr: inactive; HEK293 MPD ctr 2: inactive; TRPC4 ctr mod: -12%*; TRPC4/MOR inh 2: 56%*; TRPC6 block conf: 38%*; TRPC6 act conf: inactive

What do the screens show for `O=C(NC1CCCC1)C(c1ccccn1)N(C(=O)c1csnn1)c1ccccc1F` (stereo not given)?
TRPC6 activator: inactive; TRPC6 inh: inactive; TRPC4 potent: inactive; TRPC4 agonist: inactive; TRPC4 inh: inactive

How did CC(C)N(Cc1nccn1C)C(=O)CC1C(=O)NCCN1Cc1ccc(F)c(F)c1 (stereo not given) do in these assays?
TRPC6 activator: inactive; TRPC6 inh: inactive; TRPC4 potent: inactive; TRPC4 agonist: inactive; TRPC4 inh: inactive

Results for O=C(Nc1ccc(F)cc1)c1cc(-c2ccncc2)nc2c(Cl)cccc12 ?
TRPC6 activator: inactive; TRPC6 inh: inactive; TRPC4 potent: inactive; TRPC4 agonist: inactive; TRPC4 inh: inactive

What do the screens show for `CC1C/C(=C/c2cccn2C)C(=O)/C(=C/c2cccn2C)C1` (stereo not given)?
TRPC6 activator: 79*; TRPC6 inh: inactive; TRPC4 potent: inactive; TRPC4 agonist: inactive; TRPC4 inh: inactive; HEK293 MPD ctr: active; HEK293 MPD ctr 2: inactive; TRPC4 ctr mod: 440%*; TRPC4/MOR inh 2: inactive; TRPC6 block conf: inactive; TRPC6 act conf: 311%*

What do the screens show for `Cc1ccc2c(c1)NC(=O)C(CC(=O)NCCCN1CCCCC1C)O2` (stereo not given)?
TRPC6 activator: inactive; TRPC6 inh: inactive; TRPC4 potent: inactive; TRPC4 agonist: inactive; TRPC4 inh: inactive
